Bioassay records deposited in PubChem BioAssay by several laboratories.
MT stabilizer: stabilizes microtubules in HeLa cells | HeLa tubulin immunostaining HCS, 24 h; share of cells brighter than vehicle mean+2SD | % tubulin-high responders, % at 10 µM | hit rate 0.83% among 200,000 | AID 2205;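 active means plate Z-score above 3 for both tubulin-high and condensed-nucleus cell shares, with cell loss under 80%, at 10 µM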;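 further: anti alpha tubulin signal scored within the nucleus-defined area of each cell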
Autophagy HCS: modulators of autophagy; MEF GFP-LC3 puncta imaging; test concentration mostly 10 µM; calls only at 10 µM (by protocol); hit rate 0.98% among 190,000;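 active means percentage of spot-positive cells more than 3 SD above its plate mean, without a fluorescence outlier flag or 80% toxicity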
Lmaj promast: Leishmania major promastigote growth inhibition; Leishmania major promastigotes, resazurin fluorescence viability; AID 1063; hit rate 9% among 200,000; inhibition, % at 10 µM; in the data active means inhibition above about 50%;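 further: promastigotes grown with compound for 44 hours at 28 °C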
CHOP inh: CHOP inhibition in unfolded protein response; CHO-K1 CHOP-promoter luciferase, tunicamycin-induced, 15-18 h; AID 2732; inhibition, % at 10 µM; hit rate 3.8% among 220,000;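 active means compounds that reduced the stress-induced luciferase reporter signal by more than about 70% of percent inhibition, limit read from the data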
b-catenin transl: modulators of beta-catenin nuclear translocation. HeLa beta-catenin nuclear translocation, immunofluorescence imaging. nuclear translocation activity, % at 5 µM. hit rate 0.3% among 190,000;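 active means nuclear translocation activity above 50% at 5 µM, with a well cell count of 50 or more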;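 further: per-cell ratio of nuclear to cytoplasmic median beta-catenin stain intensity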
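Test system: human HeLa cells, endogenous beta-catenin. Times: 24 h compound exposure, 37°C. Measured by: beta-catenin immunofluorescence imaging with DAPI.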
Dynein cargo inh: dynein cargo transport inhibition | 3617.4 mouse cells, GR-EGFP nuclear translocation imaging; test concentration mostly 20 µM; stimulated with dexamethasone, 1 µM; stronger effect = lower value | z-score, hits read low | hit rate 0.47% among 220,000;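 active means plate z-score of nuclear minus cytoplasmic receptor signal below a set negative limit, without overly bright fluorescence or cell loss, cut at about -3.5 in these data, passing the limit was not always enough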;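 further: z-score of nuclear minus cytoplasmic ring GR-EGFP intensity difference per well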
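Also added: dexamethasone, 1.0 µM final. Medium: tet-free, stripped-serum medium. Detection: fixed, Hoechst-stained cells imaged at 10x for EGFP. Read-out: nuclear-to-cytoplasmic GR-EGFP distribution per well. Times: induction 48 h, compound 1 h, agonist 30 min.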
A number is an active result; 0 = inactive; - = not tested or not shown; + = active, no number. Shown are actives, neighbours in structure and some others; about 12% of the full set was active somewhere.

SMILES	MT stabilizer	Autophagy HCS	Lmaj promast	CHOP inh	b-catenin transl	Dynein cargo inh
COC(CNC(=O)c1ccc(N2CCc3ccccc32)c([N+](=O)[O-])c1)OC	0	0	95.8	0	0	0
COC(=O)c1c(O)cc(C(C)(C)C)n(-c2ccc(F)cc2)c1=O	0	0	63	0	0	0
N#Cc1cc2ccccc2nc1SCC(=O)Nc1ccc(S(=O)(=O)N2CCCC2)cc1	0	0	96	0	0	0
O=C(N1CCN(c2ccccn2)CC1)C(Cl)(Cl)Cl	0	0	0	0	0	0
O=C(Nc1ccc(NC(=O)c2ccccc2O)cc1)Nc1ccc(F)cc1F	-	-	-	71	0	0
CCCCN1CC(O)=C(c2nc(-c3ccc(Cl)cc3)cs2)C1=N	0	+	0	0	-	0
COC(=O)c1cc2c(s1)-c1ccccc1CC2	0	0	0	91	0	0
O=C(Cn1cnc([N+](=O)[O-])n1)N/N=C/c1cccc2ccccc12	0	0	91	0	0	0
CCOc1ccc(CNCc2cccnc2)cc1	0	0	90	0	0	0
COc1ccc(/C=N/Nc2cc(C)nc(-n3nc(C)cc3C)n2)cc1	0	0	95.5	0	0	0
COc1cccc(-c2nnc(SCC(=O)Nc3ccc(S(N)(=O)=O)cc3)n2C)c1	0	0	0	0	0	0
O=S(=O)(Nc1nc2ccccc2nc1Nc1ccc(N2CCOCC2)cc1)c1cc(Cl)ccc1Cl	0	0	0	74.2	0	0
Nc1c2c(nc3ccc(Br)cc13)N(Cc1ccccc1)CC2	0	0	94	0	0	0
COc1cc(SC)ccc1C(=O)NCCOc1ccc(F)cc1	0	0	57.8	0	-	0
COC(=O)c1nnn(CC(=O)NC(=O)Nc2cccc(Cl)c2C)c1C(=O)OC	0	0	0	0	0	0
CCCN(CCO)Cc1cccc(Oc2ccccc2)c1	0	0	97	0	0	0
COC(=O)c1[nH]c2ccc(C)cc2c1NC(=O)CCN1CCN(C2CCCCC2)CC1	0	0	0	0	0	0
c1ccc(COc2ccc(CNCc3cccnc3)cc2)cc1	0	0	99	0	0	0
CCOC(=O)c1c(C)[nH]c(C(=O)N/N=C/c2ccc(Br)cc2)c1C	0	0	0	0	121	0
CCN(CC)S(=O)(=O)c1ccc2oc(C(=O)NCC3COc4ccccc4O3)c(C)c2c1 (stereo unspecified)	0	+	0	0	-	0
CCOC(=O)N1CCN(C(=O)COc2ccc(Cl)cc2)CC1	0	0	0	0	0	0
COC(=O)c1c(C)oc2ccc(N(C(=O)c3ccncc3)S(=O)(=O)c3ccc(C)cc3)cc12	0	0	0	0	162	0
CCCc1cc(=O)[nH]c(Nc2ccc(OC)c(Cl)c2)n1	0	0	0	77.5	-	0
COc1ccc(C(=O)c2ccc(OC)cc2OC)cc1	-	-	-	0	56	0
CC1=C(C(=O)NCc2ccccc2)C(c2cccs2)NC(=S)N1 (stereo unspecified)	0	0	0	0	0	0
SMILES	MT stabilizer	Autophagy HCS	Lmaj promast	CHOP inh	b-catenin transl	Dynein cargo inh
O=S(=O)(NCC(c1ccco1)N1CCOCC1)c1ccc(Cl)cc1 (stereo unspecified)	0	0	0	0	0	0
Cc1ccc2cc(C(c3nnnn3C3CCCC3)N(Cc3ccco3)Cc3cccs3)c(=O)[nH]c2c1 (stereo unspecified)	0	0	82	0	0	0
COCCn1cc(C(=S)N2CCCCC2)c2ccccc21	0	0	0	0	0	0
CN(C)c1ccc(-c2nn3c(C4CCCCC4)nnc3s2)cc1	0	0	0	93	0	0
CC1CCCN(C(=S)SCC(=O)c2cc(Br)cc(Br)c2O)C1 (stereo unspecified)	0	0	0	0	0	0
COc1ccc(/C=C/C(=O)Nc2cc(C(F)(F)F)ccc2Cl)cc1	0	0	0	74	0	0
CC(C)(C)c1cnnn1-c1ccc(C=O)cc1	0	0	0	0	0	0
COc1ccc(Cl)cc1NC(=S)NNC(=O)C1(C)CC1(Cl)Cl (stereo unspecified)	0	0	0	0	0	0
COCn1c(-c2ccc(OC)cc2)nc2ccccc21	0	0	0	0	0	0
c1ccc(-c2oc3ncnc(NCCCn4ccnc4)c3c2-c2ccccc2)cc1	0	0	100	0	0	0
COc1cccc(C(CC(=O)Nc2cccc3ccccc23)NC(=O)c2ccccc2)c1 (stereo unspecified)	0	0	0	84	0	0
Cc1[nH]ccc(=O)c1OCc1c(Cl)cccc1Cl	0	0	0	0	0	0
OCC1(CCc2ccccc2)CCN(Cc2ccccc2Cl)CC1	0	0	57.2	0	0	0
Cc1nn(-c2ccccc2)c(C)c1/C=N/NC(=O)c1cc(C2CC2)[nH]n1	0	0	0	0	0	0
COc1cc(/C=N/NC(=O)COc2cccc(F)c2)ccc1OS(=O)(=O)c1ccc(C)cc1	0	0	99.1	0	-	0
O=C(/C=C/c1cccc([N+](=O)[O-])c1)Nc1ccc(Cl)cn1	10	0	0	0	0	0
CC(C)C(c1nnnn1Cc1ccccc1)N1CCN(Cc2ccc3c(c2)OCO3)CC1 (stereo unspecified)	0	0	89	0	0	0
Cc1ccc(NC(=O)Nc2ccccc2)cc1[N+](=O)[O-]	0	0	0	0	0	0
CCOc1cc(/C=N/NC(=S)Nc2ccccc2C(F)(F)F)ccc1OCC(=O)N1CCOCC1	0	0	0	0	0	0
Clc1nc(Cl)nc(N(c2ccccc2)c2ccccc2)n1	0	0	0	0	0	0
O=C(COC(=O)c1ccc(Cl)c(S(=O)(=O)N2CCc3ccccc3C2)c1)Nc1ncc(Cl)cc1Cl	0	0	81	0	0	0
COC(=O)/C(=C/c1ccco1)NC(=O)c1ccco1	0	0	80	0	0	0
C/C=C/C(=O)Nc1cccc(C2=NOC3(C2)C[C@@H](C(N)=O)N(C(=O)C(c2ccccc2)c2ccccc2)C3)c1 (stereo partly specified)	-	-	-	0	0	0
CC1Oc2ccccc2N(Cc2ccccc2Cl)C1=O (stereo unspecified)	0	0	0	89	0	0
Nc1ccccc1Nc1ccncc1[N+](=O)[O-]	0	0	0	0	0	0
Cc1c(N=C2N=C(NC(=O)Nc3ccc(Cl)cc3)c3ccccc32)c(=O)n(-c2ccccc2)n1C	0	+	0	92	0	0
CCN(C(=O)c1cccc(Br)c1)c1ccccc1	0	0	0	0	0	0
